Results reported in ChEMBL document CHEMBL1152122, “New lithocholic and chenodeoxycholic piperazinylcarboxamides with antiproliferative and pro-apoptotic effects on human cancer cell lines” (2008).
Active and inactive are the calls of the source. The calls are words filed in the database; no cut-off is given here.

Tests used:
HCT-116 [1] = assay: Cytotoxicity against human HCT116 cells after 24 hrs by neutral red uptake assay; assay type: functional; details: HCT-116, 24 h, read-out: LD50 (the source's name)
Outline: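 Compounds added after 24 h for a 24 h dose-response, with DMSO vehicle controls. Neutral red 50 µg/mL final for 3 h, then fixation, acid-ethanol extraction and OD at 570 nm. LD50 taken from curves; mean ± standard error of ≥3 experiments.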

HCT-116 [2] = assay: Cytotoxicity against human HCT116 cells at 50 uM after 48 hrs by neutral red uptake assay; assay type: functional, cell-based
Outline: (§1)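 After 24 h, a single 50 µM dose was given for 24 or 48 h, with DMSO controls. Neutral red uptake for 3 h at 50 µg/mL final, with read-out at OD 570 nm. Viability expressed as % of untreated cells, four wells per line.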

GBM [3] = assay: Cytotoxicity against human GBM cells at 50 uM after 48 hrs by neutral red uptake assay; assay type: functional, cell-based; outline: as §1
GBM [4] = assay: Cytotoxicity against human GBM cells at 50 uM after 24 hrs by neutral red uptake assay; assay type: functional, cell-based; outline: as §1
KMS-11 [5] = assay: Cytotoxicity against human KMS11 cells at 50 uM after 48 hrs by neutral red uptake assay; assay type: functional, cell-based; outline: as §1
KMS-11 [6] = assay: Cytotoxicity against human KMS11 cells at 50 uM after 24 hrs by neutral red uptake assay; assay type: functional, cell-based; outline: as §1
HCT-116 [7] = assay: Cytotoxicity against human HCT116 cells at 50 uM after 24 hrs by neutral red uptake assay; assay type: functional, cell-based; outline: as §1
KMS-11 [8] = assay: Induction of apoptosis in human KMS11 cells assessed as hyperphosphorylation of IkappaB after 24 hrs by Western blotting; assay type: functional, cell-based
Outline: (§2)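 KMS-11 cells treated 24 h. 5×10^6 cells lysed 40 min on ice (10 mM Tris pH 7.6, 150 mM NaCl, 5 mM EDTA, 1% Triton X-100, PMSF, aprotinin), cleared at 10,000 g. Equal BCA-quantified protein run on reducing SDS-PAGE and transferred to PVDF. Primary antibodies (PARP-1, Mcl-1, IκBα, phospho-IκBα) overnight at 4 °C, then HRP secondary 30 min, chemiluminescent detection.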

KMS-11 [9] = assay: Induction of apoptosis in human KMS11 cells assessed as fragmentation of nuclei at 20 uM after 24 hrs […]; assay type: functional
KMS-11 [10] = assay: Cytotoxicity against human KMS11 cells assessed as morphological changes at 12 uM after 24 hrs by neutral red uptake assay; assay type: functional, cell-based
Outline: (§3)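 Cells in RPMI 1640 with 10% FCS (GBM primary culture, HCT-116) or 5% FCS (KMS-11), 2 mM glutamine, antibiotics, used at 70–80% confluency. Morphology examined alongside neutral red uptake viability.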

KMS-11 [11] = assay: Induction of apoptosis in human KMS11 cells after 24 hrs by PC5-labeled Apo2.7 antibody based flow cytometry; assay type: functional, cell-based
Outline: (§4)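 KMS-11 cells treated 24 h at the stated concentrations, then stained with the phycoerythrin-labeled APO2.7 antibody kit, which detects mitochondrial 7A6 antigen. Analysed by flow cytometry and reported as % APO2.7-positive cells.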

KMS-11 [12] = assay: Induction of apoptosis in human KMS11 cells assessed as Cleavage of Mcl-1 after 24 hrs by Western blotting; assay type: functional, cell-based; outline: as §2
GBM [13] = assay: Cytotoxicity against human GBM cells assessed as morphological changes at 12 uM after 24 hrs by neutral red uptake assay; assay type: functional, cell-based; outline: as §3
KMS-11 [14] = assay: Induction of apoptosis in human KMS11 cells at 40 uM after 24 hrs by PC5-labeled Apo2.7 antibody based flow cytometry; assay type: functional; outline: as §4
KMS-11 [15] = assay: Induction of apoptosis in human KMS11 cells assessed as fragmentation of nuclei at 10 uM after 24 hrs […]; assay type: functional
KMS-11 [16] = assay: Induction of apoptosis in human KMS11 cells at 10 uM after 24 hrs by PC5-labeled Apo2.7 antibody based flow cytometry; assay type: functional; outline: as §4
KMS-11 [17] = assay: Induction of apoptosis in human KMS11 cells assessed as Cleavage of PARP-1 after 24 hrs by Western blotting; assay type: functional, cell-based; outline: as §2
KMS-11 [18] = assay: Cytotoxicity against human KMS11 cells assessed as [3H]thymidine incorporation at 20 uM after 24 hrs; assay type: functional, cell-based
Outline: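 KMS-11 (multiple myeloma plasma-cell line) in RPMI 1640 with 5% FCS, seeded at 500,000 cells/well in triplicate at 37 °C, 5% CO2. After 24 h, drug or vehicle added in fresh medium. After 24 h, pulsed with 1 μCi/well [3H]thymidine. Cells trypsin/EDTA-detached, harvested onto glass filters, counted by scintillation. Output as % of untreated cells; three independent experiments.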

KMS-11 [19] = assay: Induction of apoptosis in human KMS11 cells assessed as DNA fragmentation at 5 uM after 24 hrs by Hoechst staining; assay type: functional, cell-based
Outline: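 KMS-11 cells on glass coverslips fixed in 2% formaldehyde 10 min and stained with Hoechst 33342 (1 µg/mL in PBS, 5 min). Nuclei viewed by epifluorescence microscopy under 350 nm excitation.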

HCT-116 [20] = assay: Cytotoxicity against human HCT116 cells assessed as morphological changes at 12 uM after 24 hrs by neutral red uptake assay; assay type: functional, cell-based; outline: as §3

Row | SMILES | CC50 (HCT-116 [1]) | Activity (HCT-116 [2]) | Activity (GBM [3]) | Activity (GBM [4]) | Activity (KMS-11 [5]) | Activity (KMS-11 [6]) | Activity (HCT-116 [7]) | other results
1 | C[C@H](CCC(=O)N1CCN(c2ncccn2)CC1)[C@H]1CC[C@H]2[C@@H]3CC[C@@H]4C[C@H](O)CC[C@]4(C)[C@H]3CC[C@]12C | 50 µM | – | – | – | – | – | – | –
2 | C[C@H](CCC(=O)N1CCN(c2ncccn2)CC1)[C@H]1CC[C@H]2[C@@H]3[C@H](O)C[C@@H]4C[C@H](O)CC[C@]4(C)[C@H]3CC[C@]12C | 30 µM | – | – | – | – | – | – | –
3 | C[C@H](CCC(=O)O)[C@H]1CC[C@H]2[C@@H]3[C@H](O)C[C@@H]4C[C@H](O)CC[C@]4(C)[C@H]3CC[C@]12C [CHENODIOL] | > 50 µM | inactive | inactive | inactive | inactive | inactive | inactive | –
4 | C[C@H](CCC(=O)N1CCN(c2ccccn2)CC1)[C@H]1CC[C@H]2[C@@H]3[C@H](O)C[C@@H]4C[C@H](O)CC[C@]4(C)[C@H]3CC[C@]12C | > 50 µM | inactive | inactive | inactive | inactive | inactive | inactive | –
5 | C[C@H](CCC(=O)O)[C@H]1CC[C@H]2[C@@H]3CC[C@@H]4C[C@H](O)CC[C@]4(C)[C@H]3CC[C@]12C [LITHOCHOLIC ACID] | > 50 µM | inactive | inactive | inactive | inactive | inactive | inactive | –
6 | C[C@H](CCC(=O)N1CCN(C/C=C/c2ccccc2)CC1)[C@H]1CC[C@H]2[C@@H]3CC[C@@H]4C[C@H](O)CC[C@]4(C)[C@H]3CC[C@]12C | > 50 µM | inactive | inactive | inactive | inactive | inactive | inactive | –
7 | C[C@H](CCC(=O)N1CCN(C/C=C/c2ccccc2)CC1)[C@H]1CC[C@H]2[C@@H]3[C@H](O)C[C@@H]4C[C@H](O)CC[C@]4(C)[C@H]3CC[C@]12C | 18.5 µM | – | – | Active | – | Active | Active | Activity (KMS-11 [8]): Active; Activity (KMS-11 [9]): 61%; Activity (KMS-11 [10]): Active; Activity (KMS-11 [11]): Dose-dependent effect; Activity (KMS-11 [12]): Active; Activity (GBM [13]): Active; Activity (KMS-11 [14]): 86%; Activity (KMS-11 [15]): 5%; Activity (KMS-11 [16]): 37%; Activity (KMS-11 [17]): Active; Activity (KMS-11 [18]): Active; Activity (KMS-11 [19]): Active; Activity (HCT-116 [20]): Active
8 | c1cnc(N2CCNCC2)nc1 | – | inactive | inactive | inactive | inactive | inactive | inactive | –
9 | c1ccc(N2CCNCC2)nc1 | – | inactive | inactive | inactive | inactive | inactive | inactive | –
10 | C[C@H](CCC(=O)N1CCN(c2ccccn2)CC1)[C@H]1CC[C@H]2[C@@H]3CC[C@@H]4C[C@H](O)CC[C@]4(C)[C@H]3CC[C@]12C | 50 µM | – | – | – | – | – | – | –
11 | C(=C\c1ccccc1)/CN1CCNCC1 | – | inactive | inactive | inactive | inactive | inactive | inactive | –
